This passage reports cytotoxicity results from ChEMBL document CHEMBL4513216, “Probing the Open Global Health Chemical Diversity Library for Multistage-Active Starting Points for Next-Generation Antimalarials” (ACS Infect Dis, 2020).

The structures appear in SMILES notation.

A short description of the data set: Toxicity liver stage against HepG2, at 10uM. Set-up: test concentration 10 uM, cell line HepG2-A16-CD81EGFP. Particulars: human, HepG2-A16-CD81EGFP cells; read-out: INHIBITION
It is filed as cell-based. In outline: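 Uninfected HepG2-A16-CD81EGFP cells, 3 × 10^3 per well, 1536-well, plated on prespotted compound at 10 μM final, parasite-free screening media added to match infected plates; puromycin 10 μM positive, DMSO 0.5% negative; run in parallel with 48 h PbLuc assay at 37 °C, 5% CO2; viability by CellTiter-Glo luminescence, normalized to controls.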
`FC(F)(F)c1ccc2nc([C@H]3CCN(C4CCC4)C3)[nH]c2c1`: the cytotoxicity at 10 µM came to 8.04%.

With `CNCc1cn(C[C@H]2C[C@@H]3CCN2C[C@@H]3C(=O)NC2CCCCC2)nn1`, the cytotoxicity at 10 µM is 1.73%.

Consider `Cn1cnc2cc(CCC(=O)Nc3nc[nH]n3)ccc21`, for which the cytotoxicity at 10 µM was 4.44%.

Take `O=C(NCCN1CCCC1)c1nc2c(o1)CN(c1ncccn1)C2`: the cytotoxicity at 10 µM amounted to 1.24%.

`COCC(=O)N1CCC2(CC1)CC(N1CCN(C)CC1)CO2` (stereo not given): the cytotoxicity at 10 µM is -1.25%.

For the compound `CN1C(=O)CC2(CCN(Cc3cnn(C)c3)CC2)c2ccccc21`, the cytotoxicity at 10 µM turned out to be 15.7%.

Consider `Cc1cnc(CNC(=O)c2cc3c(s2)CCN3S(C)(=O)=O)cn1`, for which the cytotoxicity at 10 µM amounted to 2.22%.

`O=C(C1CN(CC2CC2)CC12CCOCC2)N1CCCC1` (stereo not given): the cytotoxicity at 10 µM came to 7.28%.

For the compound `COC1COC2(CCN(C(=O)c3cocn3)CC2)C1` (stereo not given), the cytotoxicity at 10 µM came out at 9.64%.

In the case of `CCc1c(C(=O)O)nnn1-c1ccc(C)cc1C`, the cytotoxicity at 10 µM is -5.11%.

Consider `CCn1cc(Cl)c(C(=O)NCCCN(C)C)n1`, for which the cytotoxicity at 10 µM stood at 9.46%.

With `Cc1cccc(-n2nnnc2C(C)(C)Nc2ccccc2C)c1`, the cytotoxicity at 10 µM was found to be 8%.

With `O=C1CNc2ncnc(N3CCN(Cc4ccccc4F)CC3)c2N1`, the cytotoxicity at 10 µM was 9.87%.

For `Nc1cc(-c2c[nH]nc2C2CCCN2S(=O)(=O)c2ccccc2)ccn1` (stereo not given), the cytotoxicity at 10 µM was determined as 6.34%.

On to `Cc1cc(-c2cnc(N3CCNC(=O)C3)nc2-c2cccnc2C)on1`, for which the cytotoxicity at 10 µM is -6.9%.

On to `Cc1ccc(-c2cc(N)c(=O)n(CC(=O)NCC3CCCCC3)n2)s1`, for which the cytotoxicity at 10 µM is 2.44%.

Regarding `COCc1c(Br)cccc1NC(=O)CC(F)(F)F`, the cytotoxicity at 10 µM is 2.38%.

For `Cn1cc(S(=O)(=O)Nc2ccc3[nH]c(C4CCC4)nc3c2)cn1`, the cytotoxicity at 10 µM was -8.36%.

As for `O=C(Cc1ccc2c(c1)CCC2)NC1CCN(Cc2ccccc2)CC1`, the cytotoxicity at 10 µM was determined as 1.88%.

Consider `CCOc1cc(Cl)ccc1CNC(=O)c1ccc(=O)n(C)c1`, for which the cytotoxicity at 10 µM is -4.01%.

Consider `COc1cccc(CN(C)C(C)C(=O)Nc2nc(C)c(C)s2)c1` (stereo not given), for which the cytotoxicity at 10 µM was found to be 9.74%.

As for `COc1ccc(OCCNC(=O)c2ccc3c(=O)[nH][nH]c(=O)c3c2)cc1`, the cytotoxicity at 10 µM was -4.83%.

Take `CCc1cnc(CN(C)C(=O)NC2CCN(CC3CC3)C2)s1` (stereo not given): the cytotoxicity at 10 µM was -3.86%.

Take `CC(C)C(=O)N1CCN(CCOc2cccc(C#N)c2)CC1`: the cytotoxicity at 10 µM came to 10.8%.

For the compound `Cc1ccc(C2CCCCCN2CCNS(C)(=O)=O)o1` (stereo not given), the cytotoxicity at 10 µM amounted to 0.395%.

Take `Cc1cc(F)c(S(=O)(=O)Nc2ccn(CCC#N)n2)cc1F`: the cytotoxicity at 10 µM was determined as 17.3%.

Consider `Cc1cccc(N2CCN(C(=O)CCCC(=O)N(C)C)C(C)C2)n1` (stereo not given), for which the cytotoxicity at 10 µM turned out to be 14.6%.

With `CCS(=O)(=O)NCCNCc1cc(F)ccc1Br`, the cytotoxicity at 10 µM is 1.58%.

Turning to `CC(C)C(=O)N1CCN(CC(O)c2cc(Cl)ccc2Cl)CC1` (stereo not given), the cytotoxicity at 10 µM came to 3.41%.

Turning to `CC(C)(C)c1cnc(CN2CCC(NC(=O)Nc3ccccc3)CC2)o1`, the cytotoxicity at 10 µM was -12.3%.

Consider `CN(C)C(=O)NCC1CC2(CO1)CN(c1nncs1)C2` (stereo not given), for which the cytotoxicity at 10 µM is -96.3%.

`O=C(CC(F)(F)F)N1CCC2(CCCN(c3nncs3)C2)C1` (stereo not given): the cytotoxicity at 10 µM was -105%.

For `Cn1cnc(-c2nc(C(=O)NCCN3CCCC3)c3ccccn23)c1`, the cytotoxicity at 10 µM is -109%.

On to `O=C(c1cnccn1)N1CCc2c(COCC3CC3)cncc2C1`, for which the cytotoxicity at 10 µM is -72.4%.

For the compound `O=C(c1ccccn1)N1CC[C@@H](N2CCOCC2)[C@@H]1Cc1ccccc1`, the cytotoxicity at 10 µM was -77.9%.

Consider `CS(=O)(=O)NCc1nnc2n1CCN(CC1CC1)C2`, for which the cytotoxicity at 10 µM was -0.285%.

As for `O=C(O)[C@@H]1CN(C(=O)CSCCN2CCCC2)C[C@H]1c1ccccc1`, the cytotoxicity at 10 µM was -12.1%.

Turning to `Cc1cnc(CNc2ncc(C)c(-c3cnn(C)c3)n2)cn1`, the cytotoxicity at 10 µM was determined as 7.86%.

Regarding `CCOc1cc2c(cc1CN1CCC3(CC1)CNC(=O)C3)CCC2`, the cytotoxicity at 10 µM was -2.04%.

On to `CCc1ccc(CN2CCN(CCOC)[C@@H]3CS(=O)(=O)C[C@@H]32)cc1`, for which the cytotoxicity at 10 µM was -5.72%.

Regarding `CCC[C@H]1CN(C2CCOCC2)C[C@@H]1NC(=O)CCc1cnccn1`, the cytotoxicity at 10 µM stood at 3.12%.

Regarding `CCCN(CCC)C(=O)c1cc(CN2CCC(O)CC2)on1`, the cytotoxicity at 10 µM is 1.29%.

Take `CC(=O)NCCNc1nc(-c2ccccn2)nc2c1c(C)nn2C`: the cytotoxicity at 10 µM turned out to be 2.72%.

For the compound `CCN(Cc1ccccn1)Cc1cc(Cl)ccc1OC`, the cytotoxicity at 10 µM came to 1.45%.

On to `COC[C@]1(O)CCN(C2CCN(c3ccc(F)c(F)c3)CC2)CC1(C)C`, for which the cytotoxicity at 10 µM was -3.85%.

For the compound `CCCn1cc(C(=O)NC2CCN(CC(=O)NC3CC3)CC2)c(C)n1`, the cytotoxicity at 10 µM was 2.29%.

`COc1cc(C2CC(=O)NCc3nc4sccn4c32)cc(OC)c1O` (stereo not given): the cytotoxicity at 10 µM was -0.966%.

Turning to `CCCOc1cc(Cl)c(CN2CCNC(C(=O)NC3CC3)C2)cc1OC` (stereo not given), the cytotoxicity at 10 µM amounted to 0.508%.

Take `Cc1ncsc1CCCNC(=O)C1CC2(CCNCC2)CN1C` (stereo not given): the cytotoxicity at 10 µM amounted to 9.18%.

As for `Cc1nn(C)c2nc(N(C)CCN(C)C)sc12`, the cytotoxicity at 10 µM came out at 9.38%.

In the case of `CC(C)=CCCC1(C)CCC(=O)N(CCc2csc(N)n2)C1` (stereo not given), the cytotoxicity at 10 µM is -4.27%.

`CCN1CCC(N2C[C@@H](C(=O)O)[C@H](c3cccc(OC)c3)C2)CC1`: the cytotoxicity at 10 µM was -2.85%.

Consider `COCc1nc(CNC(=O)C(C)n2ccnc2C(C)C)no1` (stereo not given), for which the cytotoxicity at 10 µM is -0.376%.

For `Cc1nccnc1N1Cc2cnn(Cc3ccc(F)cc3)c2C1`, the cytotoxicity at 10 µM is 2.45%.

As for `COCc1noc(CN2C[C@H](NS(C)(=O)=O)[C@@H](C3CC3)C2)n1`, the cytotoxicity at 10 µM worked out at 1.67%.

Turning to `Cc1c(-c2c(-c3ccccc3)ncn2[C@@H](C(=O)O)[C@H](C)O)cnn1C`, the cytotoxicity at 10 µM is -7.67%.

For `CN(Cc1cc[nH]n1)C(=O)c1cn(Cc2ccccc2Cl)nn1`, the cytotoxicity at 10 µM was 7.59%.

Take `CCC[C@@H]1CN(Cc2cc(OC)c3c(c2)OCO3)C[C@H]1C(=O)O`: the cytotoxicity at 10 µM was -0.778%.

Regarding `O=C(c1ccnc(-n2cnnc2)c1)N1CCCC2(CCOC2)C1` (stereo not given), the cytotoxicity at 10 µM was -15.1%.

Consider `CCc1ccc(NC(=O)C2CCN(C(=O)COC)CC2)cc1`, for which the cytotoxicity at 10 µM came out at 0.929%.

`CCc1nnc(CN(CC)C(=O)C2CC(=O)N(CC)C2)o1` (stereo not given): the cytotoxicity at 10 µM turned out to be 1.97%.

As for `COC(=O)N1CCC2(CC1)CC(c1ccccc1)CN(C)C2` (stereo not given), the cytotoxicity at 10 µM came to 2.09%.

As to `O=C(CN1CCCC(c2ccc(C(=O)O)cc2)C1)NC1CC1` (stereo not given), the cytotoxicity at 10 µM is -9.87%.

On to `Cc1cnccc1CN1CC[C@@](C)(O)[C@H](Oc2ccccc2)C1`, for which the cytotoxicity at 10 µM was -1.78%.

For the compound `COc1c(CNC(c2ccccc2)c2nccn2C)c(C)nn1C` (stereo not given), the cytotoxicity at 10 µM is -3.16%.

With `CCOc1ccccc1C(CC(=O)Nc1ncc(C)s1)NC(C)=O` (stereo not given), the cytotoxicity at 10 µM is -15.3%.

On to `Cc1nc(CN(C)C2CCN(CCc3cccs3)C2)no1` (stereo not given), for which the cytotoxicity at 10 µM was 6.03%.

For `CCn1ccnc1CN1CCCN(C(=O)Cc2ccc(C)s2)CC1`, the cytotoxicity at 10 µM is -19%.

For `CN(CCCOc1ccc(F)cc1)Cc1nc2c(cnn2C)c(=O)[nH]1`, the cytotoxicity at 10 µM was -4.62%.

As for `COCCCN(C)Cc1nc2c(cnn2C)c(=O)[nH]1`, the cytotoxicity at 10 µM is -4.2%.

`Cc1nc(CNC(=O)NCC(O)c2ccc(F)c(F)c2)cs1` (stereo not given): the cytotoxicity at 10 µM is -3.88%.

For the compound `Cc1cc(C)n(CC2CCCN2CCc2ccncc2)n1` (stereo not given), the cytotoxicity at 10 µM was -15.5%.

For the compound `CC(C)c1nn(C)c(N(C)C)c1CNCc1ccccc1CN(C)C`, the cytotoxicity at 10 µM was found to be 1.53%.

For the compound `CN(C)C(=O)CN1CCN(C(=O)Cc2csc(-c3ncccn3)n2)CC1`, the cytotoxicity at 10 µM is -8.52%.

Take `O=C1C(NS(=O)(=O)c2cc(F)cc(F)c2)CCN1Cc1ccccc1` (stereo not given): the cytotoxicity at 10 µM is -10%.

Take `CCCNC(=O)C1CCN(Cc2csc(C(C)(C)C)n2)CC1`: the cytotoxicity at 10 µM is -9.11%.

Turning to `CS(=O)(=O)c1ccc(CNC2CCCN(c3cccnn3)C2)cc1` (stereo not given), the cytotoxicity at 10 µM came out at 1.3%.

In the case of `OCC1CCCN1c1cc(N2CCC(OC3CCCC3)CC2)ncn1` (stereo not given), the cytotoxicity at 10 µM is -2.43%.

For `CNC(=O)N1CCC2(CC1)CN(C)Cc1cc(F)ccc12`, the cytotoxicity at 10 µM is 4.16%.

In the case of `CN(CCO)CC1COCCN1C(=O)CCC1CCCC1` (stereo not given), the cytotoxicity at 10 µM is -9.83%.

For `Cc1ccc(CN2CCc3nnc(COCCN(C)C)n3CC2)o1`, the cytotoxicity at 10 µM came to 2.9%.

Regarding `COCCN1CCCC2(CCN(c3ccsc3)C2=O)C1` (stereo not given), the cytotoxicity at 10 µM was -79.6%.

As to `O=C1C[C@@H]2[C@H](CCN2Cc2ccco2)N1c1ccsc1`, the cytotoxicity at 10 µM came to 8.55%.

As for `COCCN1CCN(C)C2(CCN(C(=O)c3ccnnc3)CC2)C1=O`, the cytotoxicity at 10 µM amounted to 11.6%.

`Cc1noc(C)c1CN1CC[C@H]2OCC[C@@]2(C(=O)N2CCCC2)C1`: the cytotoxicity at 10 µM is -70.7%.

In the case of `Cc1ccccc1C(=O)N1Cc2c(Cn3ccnc3)nn(C)c2C1`, the cytotoxicity at 10 µM is -72.1%.

Consider `O=C([C@H]1CCS(=O)(=O)[C@@H]2CN(CCc3ccccc3)C[C@H]12)N1CCCC1`, for which the cytotoxicity at 10 µM came out at 0.688%.

In the case of `Fc1ccc(CN2CC[C@H]3O[C@@H](COCc4cccnc4)CC[C@H]32)cc1`, the cytotoxicity at 10 µM was -70%.

Consider `Cc1noc(C)c1CN1C[C@@H]2COC[C@@H](C(=O)N3CCCCO3)[C@@H]2C1`, for which the cytotoxicity at 10 µM was -71.7%.

On to `CC(=O)N1CCO[C@@H]2CN(Cc3cccc(Cl)c3)C[C@@H]2C1`, for which the cytotoxicity at 10 µM was -104%.

With `Cc1noc(C)c1CN1CC2(CCCCN2C)CC1=O` (stereo not given), the cytotoxicity at 10 µM stood at 2.75%.

Turning to `c1cncc(OCC2CN(Cc3ccsc3)Cc3nccn3C2)c1` (stereo not given), the cytotoxicity at 10 µM was -72.4%.

For `O=C(CO)N1CCOC2(CCCN(c3ncc(F)cn3)C2)C1` (stereo not given), the cytotoxicity at 10 µM was 12.4%.

For the compound `CC(=O)NCc1noc2c1CN(CCN1CCCC1)CC2`, the cytotoxicity at 10 µM is -5.46%.

Regarding `Cc1ccc(CN2C[C@@H]3C[C@H](C(=O)NCc4cccnc4)[C@H](C2)O3)o1`, the cytotoxicity at 10 µM was 3.82%.
